Experimental data published in ChEMBL document CHEMBL3112410, “Reaction intermediate analogues as bisubstrate inhibitors of pantothenate synthetase” (Bioorg Med Chem, 2014).
pKi: −log10 of the molar value. The source made the active and inactive calls. No cut-off for these calls is given here.

Key:
[1] = tested on: Mycobacterium tuberculosis; assay: Antimycobacterial activity against PanC deficient Mycobacterium tuberculosis H37RvMA assessed as growth inhibition up to 2 mM after 7 to 14 days; type: functional
Procedure, shortened: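 panC conditional knockdown (<5% wild-type PanC) grown to OD600 ~0.2 in 7H9 with Hyg 50 μg/mL, Km 25 μg/mL, Gm 5 μg/mL, diluted 500-fold. 2-fold serial dilutions from 4 mM starting concentration in 7H9 with half-strength antibiotics, with or without ATc (20 ng/mL) alone or ATc plus pantothenate (50 μg/mL). 37 °C, growth scored visually at 7, 10, 14 days.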

Pantothenate synthetase = biological target: T1, Pantothenate synthetase (Mycobacterium tuberculosis, UniProt P9WIL5); assay: Competitive inhibition of Mycobacterium tuberculosis recombinant PanC expressed in Escherichia coli BL21 (DE3) using pantoic acid and ATP as substrate by Michaelis-Menten equation analysis
T1 sequence (P9WIL5 whole entry): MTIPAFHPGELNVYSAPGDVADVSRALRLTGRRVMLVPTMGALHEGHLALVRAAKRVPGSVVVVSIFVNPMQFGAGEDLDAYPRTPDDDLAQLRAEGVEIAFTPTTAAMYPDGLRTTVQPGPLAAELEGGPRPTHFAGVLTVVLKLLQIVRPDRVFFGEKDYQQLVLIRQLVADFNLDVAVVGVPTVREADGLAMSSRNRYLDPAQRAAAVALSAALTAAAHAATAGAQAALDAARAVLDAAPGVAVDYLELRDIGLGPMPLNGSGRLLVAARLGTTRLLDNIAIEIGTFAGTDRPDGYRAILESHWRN
Procedure, shortened: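 N-terminal His6 PanC (pET28b, BL21(DE3), Ni-NTA purified), 400 nM. Continuous MesG pyrophosphate-coupled assay with pyrophosphatase and purine nucleoside phosphorylase, A360, 25 °C. Buffer 100 mM HEPES pH 8.0, 10 mM MgCl2, up to 5% DMSO. Pantoic acid varied 50–300 μM at 2.6 mM ATP, 2.4 mM β-alanine, several fixed inhibitor levels, PanC-initiated. Initial rates fit to the competitive equation for Ki.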

[2] = tested on: Mycobacterium tuberculosis; assay: Antimycobacterial activity against wild type Mycobacterium tuberculosis H37RvMA assessed as growth inhibition up to 250 uM after 7 to 14 days; type: functional
Procedure, shortened: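 H37RvMA grown in 7H9 to OD600 ~0.2, diluted 500-fold into wells holding 2-fold serial compound dilutions (starting concentration 4 mM) in 7H9. Incubated at 37 °C. Growth was read by eye on days 7, 10 and 14.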

Compound | growth inhibition (GI) [1] | pKi (Pantothenate synthetase) | growth inhibition (GI) [2]
CC(C)(C)[C@@H](O)C(=O)NS(=O)(=O)OC[C@H]1O[C@@H](n2cnc3c(N)ncnc32)[C@H](F)[C@@H]1O | inactive | 6.00 | inactive
CC(C)(C)[C@@H](O)C(=O)NS(=O)(=O)OC[C@H]1O[C@@H](n2cnc3c(N)ncnc32)[C@@H](O)[C@@H]1O | inactive | 5.76 | inactive
CC(C)(C)[C@@H](O)C(=O)NS(=O)(=O)OC[C@H]1O[C@@H](n2cnc3c(N)ncnc32)[C@H](O)[C@@H]1O | inactive | 6.57 | inactive
CC(C)(C)[C@@H](O)C(=O)NS(=O)(=O)OC[C@H]1C[C@@H](n2cnc3c(N)ncnc32)[C@H](O)[C@@H]1O | inactive | 6.06 | inactive
CC(C)(CO)[C@@H](O)CNS(=O)(=O)NC[C@H]1O[C@@H](n2cnc3c(N)ncnc32)[C@H](O)[C@@H]1O | inactive | 5.46 | inactive
